The test system of one data set is PC-3. Briefly: Cytotoxicity against human PC3 cells assessed as cell viability at 10 uM after 72 hrs by MTS assay in presence of 10% fetal calf serum relative to control. It counts as functional. Particulars: PC-3, 72 h, read-out: Activity.
In the next data set the test system is HCT-116. The experiment in a line: Cytotoxicity against human HCT116 cells assessed as cell viability at 10 uM after 72 hrs by MTS assay in presence of 10% fetal calf serum relative to control. It is filed as functional. Particulars: HCT-116, 72 h, read-out: Activity.
For the next data set, the system named is LNCaP. The experiment in a line: Cytotoxicity against human LNCAP cells assessed as cell viability at 10 uM after 72 hrs by MTS assay in presence of 10% fetal calf serum relative to control. As to conditions: read-out: Activity. It counts as functional. Background: Tetrazolium dyes change colour on reduction, which living cells bring about.
In another data set the test system is HepG2. The experiment in a line: Cytotoxicity against human HepG2 cells assessed as cell viability at 10 uM after 72 hrs by MTS assay in presence of 10% fetal calf serum relative to control. It is filed as functional. As to conditions: HepG2, 72 h, read-out: Activity.
The next data set concerns MDA-MB-231. The experiment in a line: Cytotoxicity against human MDA-MB-231 cells assessed as cell viability at 10 uM after 72 hrs by MTS assay in presence of 10% fetal calf serum relative to control. It is filed as functional. As to conditions: MDA-MB-231, 72 h, read-out: Activity. In short, it runs like this: (§1)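 Cells were grown in RPMI with L-glutamine, 10% FCS, penicillin/streptomycin and fungizone at 37 °C under 5% CO2. Wells were seeded with 1900 cells for MCF-7 or 1300 cells for MDA-MB-231. After 24 h, compound was added from a 10 mM DMSO stock (final DMSO 1%) for 72 h, with DMSO-only controls. Viable cells were read by MTS at 490 nm and expressed as % of untreated. Mean ± SEM, N = 3.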

Data set [1] in a line: Cytotoxicity against human MDA435 cells assessed as cell viability at 10 uM after 72 hrs by MTS assay in presence of 10% fetal calf serum relative to control. It counts as functional. Particulars: MDA-MB-435, 72 h, read-out: Activity.
The nature of data set [2]: Cytotoxicity against human MiaPaCa cells assessed as cell viability at 10 uM after 72 hrs by MTS assay in presence of 10% fetal calf serum relative to control. As to conditions: MIA PaCa-2, 72 h, read-out: Activity. It counts as functional.
The test system of a further data set is MCF7. The experiment in a line: Cytotoxicity against human MCF7 cells assessed as cell viability at 10 uM after 72 hrs by MTS assay in presence of 10% fetal calf serum relative to control. As to conditions: MCF7, 72 h, read-out: Activity. It is filed as functional. In short, it runs like this:
as §1

Data set [3] can be described thus: Cytotoxicity against human hepatocytes assessed as cell viability at 100 uM after 90 mins by MTT assay relative to control. It is filed as cell-based, Hepatocyte. As to conditions: read-out: Activity. Put shortly:
(§2)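 Cryopreserved human hepatocytes were plated at 0.1 × 10⁶ cells/well and exposed to compound for 90 min. MTT was then added for 30 min at 37 °C, plates were centrifuged, and formazan was dissolved in DMSO. Absorbance was read at 595 nm. Surviving cells are expressed as % of non-treated cells ± SEM.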

A short description of data set [4]: Cytotoxicity against human hepatocytes assessed as cell viability at 200 uM after 90 mins by MTT assay relative to control. Particulars: read-out: Activity. It counts as cell-based, Hepatocyte. Put shortly:
as §2

Molecules are shown by their SMILES.

On to `O=C1S/C(=C\c2ccccc2)C(=O)N1Cc1ccccc1`, for which the viability at 10 µM with PC-3 was found to be 82.4%; in the data set with HCT-116 it was 85.4%; in the data set with LNCaP, 90.8%; with HepG2, 85%; with MDA-MB-231, 81.6%; in data set [1], 89.9%. In addition, the viability at 10 µM in data set [2] amounted to 88.8%; in the data set on MCF7, 95.6%.

Turning to `Cc1c(C)c2c(c(C)c1OC(=O)OC(C)(C)C)CCC(C)(CN1C(=O)S/C(=C\c3ccc(O)cc3)C1=O)O2` (racemic), the viability at 10 µM came to 85.1% in the data set on PC-3; 30.1% in the data set on HCT-116; 55% with LNCaP; 23.4% in the data set with HepG2; 57.9% with MDA-MB-231; 66% in [1]. Further, the figures for the viability at 10 µM (in data set [2]; in the data set on MCF7) were 72.2% and 85.7%, respectively. Also, the viability at 1.5 h, 100 µM in [3] is 65.1%. Further, in data set [4], the viability at 1.5 h, 200 µM turned out to be 37.8%.

Consider `O=C1S/C(=C\c2ccc(O)cc2)C(=O)N1Cc1ccccc1`, for which the viability at 10 µM with PC-3 is 65.8%; in the data set with HCT-116 it was 29.8%; in the data set with LNCaP, 77.6%; with HepG2, 54.5%; in the data set with MDA-MB-231 it was 24.5%; in data set [1], 30.9%. Besides, the viability at 10 µM in data set [2] was determined as 25.6%; in the data set with MCF7 it was 43.9%. For the same compound, the viability at 1.5 h, 100 µM in [3] is 40.8%. Also, in [4], the viability at 1.5 h, 200 µM turned out to be 18%.

As to `COc1cc(/C=C2\SC(=O)N(Cc3ccccc3)C2=O)cc(OC)c1OC`, the viability at 10 µM in the data set with PC-3 was found to be 67.9%; with HCT-116, 55.9%; in the data set with LNCaP, 76.2%; in the data set on HepG2, 63.8%; in the data set on MDA-MB-231 it was 51.5%; in data set [1] it was 78.8%. In addition, the viability at 10 µM was found to be 69.8% in data set [2] and 74.7% in the data set with MCF7.

Regarding `O=C1S/C(=C\c2ccc(O)cc2)C(=O)N1C/C=C/c1ccccc1`, the viability at 10 µM with PC-3 was 57.1%; in the data set on HCT-116 it was 17.4%; in the data set with LNCaP, 63.4%; with HepG2, 41.3%; with MDA-MB-231, 8.7%; in data set [1], 18.3%. The viability at 10 µM in data set [2] is 16.2%; with MCF7, 35%. In data set [3], the viability at 1.5 h, 100 µM was determined as 88.8%. Also, the viability at 1.5 h, 200 µM in [4] was determined as 62.7%.

Turning to `Cc1c(C)c2c(c(C)c1O)CCC(C)(COc1ccc(/C=C3\SC(=O)N(C)C3=O)cc1)O2` (racemic), the viability at 10 µM in the data set with PC-3 was 85.5%; with HCT-116 it was 68.4%; in the data set on LNCaP, 66.8%; in the data set with HepG2, 60.3%; with MDA-MB-231 it was 64.3%; in data set [1], 94.7%. For the same compound, the results for the viability at 10 µM (in data set [2]; in the data set on MCF7) were 80.2% and 100%, respectively. The viability at 1.5 h, 100 µM in [3] was determined as 147%. Also, the viability at 1.5 h, 200 µM in [4] came out at 127%.

In the case of `CCOC(=O)C1(C)CCc2c(C)c(/C=C3\SC(=O)N(Cc4ccccc4)C3=O)c(C)c(C)c2O1` (racemic), the viability at 10 µM turned out to be 98.3% in the data set on PC-3; 88% in the data set on HCT-116; 87.5% with LNCaP; 69.2% in the data set on HepG2; 68.8% in the data set on MDA-MB-231; 81.4% in data set [1]. Besides, the viability at 10 µM worked out at 86% in data set [2] and 97.2% in the data set on MCF7.

For the compound `Cc1c(C)c2c(c(C)c1O)CCC(C)(COc1ccc(/C=C3\SC(=O)N(Cc4ccccc4)C3=O)cc1)O2` (racemic), the viability at 10 µM with PC-3 was 100%; in the data set on HCT-116, 43%; with LNCaP it was 85.7%; in the data set with HepG2, 63.2%; in the data set on MDA-MB-231, 76.4%; in data set [1], 88.7%. Moreover, the viability at 10 µM in data set [2] was 100%; in the data set with MCF7 it was 85.3%.

Regarding `Cc1c(C)c2c(c(C)c1OC(=O)CCCCCCCN)CCC(C)(COc1ccc(/C=C3\SC(=O)N(C)C3=O)cc1)O2` (racemic), the viability at 10 µM in the data set with PC-3 was 2.4%; in the data set with HCT-116 it was 0.6%; with LNCaP, 9.3%; in the data set on HepG2, 7.9%; with MDA-MB-231 it was 0%; in [1], 0%. Further, the viability at 10 µM (in data set [2]; with MCF7) was 0% in each case. Also, the viability at 1.5 h, 100 µM in data set [3] amounted to 84.5%. Also, the viability at 1.5 h, 200 µM in data set [4] was determined as 54.4%.

With `Cc1c(C)c2c(c(C)c1OC(=O)CCCCCCCNC(=O)OC(C)(C)C)CCC(C)(COc1ccc(/C=C3\SC(=O)NC3=O)cc1)O2` (stereo not drawn), the viability at 10 µM was found to be 62% in the data set on PC-3; 37% in the data set on HCT-116; 21.1% in the data set on LNCaP; 18.4% with HepG2; 42.2% in the data set on MDA-MB-231; 51.5% in data set [1]. Also, the figures for the viability at 10 µM (in data set [2]; in the data set on MCF7) were 53.8% and 62.5%, respectively. Moreover, the viability at 1.5 h, 100 µM in data set [3] is 79.3%. The viability at 1.5 h, 200 µM in data set [4] came to 74.7%.

For the compound `O=C1S/C(=C\c2ccc([N+](=O)[O-])cc2)C(=O)N1Cc1ccccc1`, the viability at 10 µM worked out at 72.3% with PC-3; 93.9% with HCT-116; 77.9% in the data set with LNCaP; 79.4% with HepG2; 64.6% in the data set on MDA-MB-231; 86% in data set [1]. Further, the viability at 10 µM turned out to be 84.9% in [2] and 80.2% with MCF7.

With `O=C1S/C(=C\c2ccc(Cl)cc2)C(=O)N1Cc1ccccc1`, the viability at 10 µM with PC-3 came out at 95.5%; in the data set on HCT-116, 84%; in the data set with LNCaP, 85.5%; with HepG2, 79.3%; in the data set on MDA-MB-231, 73%; in [1] it was 88.8%. Besides, the viability at 10 µM in [2] amounted to 88.3%; in the data set on MCF7, 100%.

For `COc1ccc(/C=C2\SC(=O)N(Cc3ccccc3)C2=O)cc1`, the viability at 10 µM in the data set on PC-3 is 91.4%; in the data set with HCT-116 it was 82.1%; in the data set on LNCaP it was 100%; with HepG2, 87.9%; in the data set on MDA-MB-231 it was 89.5%; in data set [1], 92.7%. Moreover, the viability at 10 µM was determined as 99.3% in data set [2] and 100% with MCF7.

Consider `Cc1c(C)c2c(c(C)c1OC(=O)OC(C)(C)C)CCC(C)(/C=C1\SC(=O)N(Cc3ccccc3)C1=O)O2` (racemic), for which the viability at 10 µM was found to be 82.4% with PC-3; 90.5% in the data set with HCT-116; 96.2% with LNCaP; 76.3% in the data set with HepG2; 75.4% in the data set with MDA-MB-231; 67.6% in [1]. Further, the viability at 10 µM in [2] came out at 75.3%; with MCF7, 76.5%.

Consider `CC(C)(C)OC(=O)c1ccccc1-c1ccc(CN2C(=O)S/C(=C\c3ccc(O)cc3)C2=O)cc1`, for which the viability at 10 µM in the data set with PC-3 was 49.9%; in the data set on HCT-116 it was 61.6%; in the data set with LNCaP, 32.4%; in the data set on HepG2, 22.8%; in the data set with MDA-MB-231, 51.9%; in data set [1] it was 66.8%. The viability at 10 µM in data set [2] came out at 59.9%; in the data set on MCF7 it was 80.3%.

Consider `O=C(O)c1ccccc1-c1ccc(CN2C(=O)S/C(=C\c3ccc(O)cc3)C2=O)cc1`, for which the viability at 10 µM came out at 95.6% in the data set with PC-3; 97.6% in the data set with HCT-116; 90.1% with LNCaP; 89.8% in the data set with HepG2; 94.9% in the data set with MDA-MB-231; 100% in data set [1]. Also, the viability at 10 µM in data set [2] came out at 99.3%; with MCF7 it was 99.6%.

For `Cc1c(C)c2c(c(C)c1O)CCC(C)(/C=C1\SC(=O)N(Cc3ccccc3)C1=O)O2` (racemic), the viability at 10 µM in the data set on PC-3 turned out to be 83.4%; in the data set with HCT-116, 81%; in the data set on LNCaP it was 84.6%; with HepG2 it was 71.5%; in the data set with MDA-MB-231 it was 88%; in [1] it was 75.7%. Moreover, the values for the viability at 10 µM (in [2]; with MCF7) were 80.7% and 94.2%, respectively.

The record behind these values is ChEMBL document CHEMBL3297735, “Optimization of troglitazone derivatives as potent anti-proliferative agents: towards more active and less toxic compounds” (Eur J Med Chem, 2014).
